# Diaphorase act: compounds boosting diaphorase resazurin reduction – biochemical, uHTS, resorufin fluorescence, counter-screen for diaphorase-coupled primary assays, primary screen; 190,000 compounds, 0.005% hits; AID 1229, 2008; activation factor at 20 µM; Diaphorase/resazurin coupled assay, 16 min; hits give high values; 1 = vehicle wells, 0 = NADH-free wells;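 active = diaphorase activity raised at least twofold by the compound at 20 µM; inactive = activation factor below 2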
#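 Assay system: Purified diaphorase enzyme from Clostridium kluyveri | Amount: Enzyme 0.07 U/mL final | Dosing: Compound 20 µM once, DMSO 1% | Timing: 16 min reaction at room temperature | Detection: Fluorescence, excitation 544 nm and emission 590 nm | Evaluation: Higher resorufin formation from activation or reduction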
# HKDC1 inh: HKDC1 hexokinase inhibitors, primary screen, biochemical, fluorescence, uHTS; 340,000 compounds, 0.16% hits; AID 493160, 2011; Q2TB90; recombinant HKDC1, G6PDH/diaphorase resazurin coupled fluorescence; inhibition, % at 20 µM;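 active = inhibition above about 35% when tested at 20 µM, limit read from the data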;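 note: plate controls were DMSO wells with enzyme for no effect and DMSO wells lacking enzyme for full effect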
#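 Incubation: 90 min at room temperature in dark / Material: recombinant HKDC1 (HK5) hexokinase enzyme, produced in-house / Quantity: enzyme 5 µg/mL final / Compound: one dose of 20 µM, 1% DMSO / Reagent: glucose and ATP substrates / Buffer or medium: Tris pH 8.0 buffer with MgCl2, Tween-20, BSA, BME / Technique: resorufin fluorescence at 613 nm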
# ATG4B inhibitor: ATG4B protease inhibitors, primary screen, biochemical, fluorescence, uHTS; ATG4B cleavage of LC3-PLA2, NBD-HPC fluorescence, 1 h; Cysteine protease ATG4B (Homo sapiens), Q9Y4P1; AID 504462, 2011; 340,000 compounds, 0.51% hits; inhibition, % at 8.33 µM; in the data active = inhibition above about 40%
# Target sequence (Q9Y4P1 whole entry, looked up): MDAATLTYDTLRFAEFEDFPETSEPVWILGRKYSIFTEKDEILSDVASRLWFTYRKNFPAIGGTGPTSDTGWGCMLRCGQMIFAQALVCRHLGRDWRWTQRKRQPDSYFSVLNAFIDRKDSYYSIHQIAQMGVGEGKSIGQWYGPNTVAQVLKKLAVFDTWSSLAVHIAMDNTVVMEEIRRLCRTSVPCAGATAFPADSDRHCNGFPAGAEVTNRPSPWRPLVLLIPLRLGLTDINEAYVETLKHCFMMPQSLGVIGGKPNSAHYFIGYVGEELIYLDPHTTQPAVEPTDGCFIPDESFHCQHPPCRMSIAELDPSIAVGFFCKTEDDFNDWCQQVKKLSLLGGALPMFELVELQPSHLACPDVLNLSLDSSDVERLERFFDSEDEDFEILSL
# Fh CTSL1 inh: Fasciola hepatica cathepsin L1 inhibitors, primary screen, counter-screen for PFM18AAP inhibitor project, biochemical, QFRET, fluorogenic peptide substrate; recombinant F. hepatica cathepsin L1, Z-Leu-Arg-MCA fluorescence; 300,000 compounds, 0.49% hits; inhibition, % at 5.96 µM;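 active = inhibition above the mean of all tested compounds plus 3 SD, set per screening campaign, cut at about 17% in these data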;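 note: 0% = plate median of test compound wells and 100% = 1 µM Z-Phe-Ala-diazomethylketone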
# Diaph inh CS: diaphorase inhibitors and chemical oxidizers, primary screen, counter-screen for diaphorase-coupled primary assays, biochemical, uHTS, resorufin fluorescence; AID 1217, 2008; inhibition, % at 20 µM; diaphorase resazurin-to-resorufin fluorescence, NADH, 16 min; bacterial (C. kluyveri) enzyme, not human; 190,000 compounds, 0.69% hits;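 active = primary screen inhibition at 20 µM above a set limit, cut at about 50% in these data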;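 note: plate controls were DMSO with full reaction for no effect and wells lacking NADH for full effect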
#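 Assay system – diaphorase enzyme from Clostridium kluyveri · Amount – diaphorase 0.14 U/mL (working solution) · Times – reaction incubation of 16 min at room temperature · Controls – No-NADH positive control and DMSO neutral control · Signal – resorufin fluorescence 544/590 nm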
# ATG4B conf: ATG4B protease inhibitors, retest, confirmation, biochemical, fluorescence, single concentration; AID 504757, 2011; ATG4B protease fluorescent substrate cleavage assay; inhibition, % at 8.33 µM; shares compounds with ATG4B inhibitor; 320 compounds, 92% hits; in the data active = inhibition above about 39%
# PLA2 ctr: PLA2 enzyme inhibition, counter-screen for ATG4B inhibitor project, biochemical, single concentration, uHTS hits; 1,600 compounds, 66% hits; AID 588402, 2011; inhibition, % at 8.33 µM; purified PLA2, NBD-C6-HPC fluorescence, 45 min; shares compounds with ATG4B inhibitor; in the data active = inhibition above about 50%
# * marks the source's active call; other numbers are inactive results; nt = no result given. The list is not random: actives were taken first. Their share in the collection is about 1.4%.
SMILES,Diaphorase act,HKDC1 inh,ATG4B inhibitor,Fh CTSL1 inh,Diaph inh CS,PLA2 ctr,others
CC(C)CCNC(=O)CN(C(=O)CCC(=O)Nc1nccs1)C1CCCCC1,nt,-3,-2,-2,nt,nt,
Nc1c(C(=O)Nc2ccccc2F)sc2nc(Cc3ccccc3)cc(C(F)(F)F)c12,0.9,14,66*,2,12,-3,
COc1ccccc1NS(=O)(=O)c1cccc(NC(=O)Nc2cccc(Cl)c2)c1,0.8,-8,44*,0,16,59*,
CCN(Cc1ccccc1)S(=O)(=O)c1ccc(C(=O)N(CCCN(C)C)c2nc3c(C)c(C)ccc3s2)cc1,nt,-3,40*,5,nt,50*,
Clc1ccccc1Cn1nnc(-c2ccccc2)n1,1,-1,3,3,-4,nt,
COc1ccc(CN(C)C(=O)CCN=C2NS(=O)(=O)c3ccccc32)c(OC)c1,nt,-5,-4,nt,nt,nt,
Cc1cc(NS(=O)(=O)c2ccc(NC(=O)C(C)Oc3cc(C)c(Cl)c(C)c3)cc2)no1 (stereo not given),nt,-2,5,1,nt,nt,
O=S(=O)(c1ccc(Br)s1)N1CCc2ccccc2C1,0.8,-5,57*,-2,24,27,
COc1cc(C(N)=O)cc(Cl)c1OCc1ccccc1,0.9,-4,60*,2,10,60*,
COc1ccc(-c2csc(NC(=O)c3ccc(C(C)(C)C)cc3)c2C(=O)O)cc1,nt,12,47*,2,nt,53*,
CCOC(=O)c1c(C)[nH]c(C(=O)COC(=O)COc2ccccc2C=O)c1C,0.8,10,47*,-7,18,45,ATG4B conf=56*
COC(=O)C1=C(N)N(c2ccccc2C(F)(F)F)C2=C(C(=O)CCC2)C1c1ccc2c(c1)OCO2 (stereo not given),0.6,1,54*,3,44,68*,
O=c1c2ccccc2nc(/C=C/c2ccc(O)cc2)n1CCc1ccccc1,0.8,4,48*,1,24,48,ATG4B conf=72*
O=C(O)CN1C(=O)/C(=C\c2cc([N+](=O)[O-])ccc2OCc2ccccc2Cl)SC1=S,nt,13,75*,3,nt,60*,
CC(=O)Nc1c(Br)cc2c(c1Br)C(=O)c1ccccc1-2,nt,-1,-5,nt,nt,nt,
Cc1ccccc1SCC(=O)OCC(=O)N(C)c1c(N)n(Cc2ccccc2)c(=O)[nH]c1=O,nt,-3,4,-25,nt,nt,
O=C(CSc1ccc(Br)c2cccc(Cl)c12)Nc1ccc(S(=O)(=O)Nc2nccs2)cc1,0.8,8,48*,0,23,53*,
COC(=O)CN(C#N)c1nc(C)cc(C)n1,0.9,-8,-6,8,8,nt,
CCCCCNC(=O)Cn1c(=O)c2c(ncn2CC(C)C)n(Cc2ccccc2)c1=O,nt,-6,-19,3,nt,nt,
Cc1ccc(C)c(OCc2cc(C(=O)N3CCc4sccc4C3)no2)c1,nt,0,46*,2,nt,81*,
CC(C)c1ccc(NC2CCCN(C(=O)c3cnn(C(C)C)c3)C2)cc1 (stereo not given),nt,9,45*,0,nt,49,ATG4B conf=53*
CC(C)Oc1ccc(S(=O)(=O)N2CCOCC2)cc1NC(=O)c1ccc(N2CCCC2=O)cc1,nt,-2,-9,0,nt,nt,
O=C(CSc1nnc(COc2ccc(Cl)cc2)o1)NC1CC2CCC1C2 (stereo not given),nt,2,1,10,nt,nt,
CCc1cccc(CC)c1-n1c(SCC(=O)N2CCc3ccccc3C2)nnc1-c1cccnc1,0.8,-6,68*,-8,24,63*,
Cn1nnnc1SCC(=O)Nc1ccc(C(=O)N2CCN(Cc3ccccc3F)CC2)cc1,nt,-5,-10,nt,nt,nt,
Cc1sc2nc(C3CC3)nc(N3CCN(C(=O)c4ccccc4F)CC3)c2c1C,nt,4,54*,-1,nt,71*,

# Screening data deposited in PubChem by several laboratories.
